This is an account of results in ChEMBL document CHEMBL4145615, “Indolyl Azaspiroketal Mannich Bases Are Potent Antimycobacterial Agents with Selective Membrane Permeabilizing Effects and in Vivo Activity” (J Med Chem, 2018).

≈ marks a conversion by molar mass, not a printed value. Calls of active or inactive are those of the source. The calls are words filed in the database; no cut-off is given here.

The test system of experiment [1] is Cell membrane. Description: Disruption of cell membrane potential in Mycobacterium bovis BCG ATCC 35734 at 4 times MIC90 after 4 hrs by DiOC2 dye-based fluorescence assay. Particulars: Mycobacterium tuberculosis variant bovis BCG. The essentials:
(§1)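 Controls were rifampicin 0.08 μM (negative) and CCCP 100 μM (positive). Membrane potential tracked by DiOC2 red/green fluorescence ratio over minutes–hours and days 1–5, versus drug-free cultures. 2–3 independent biological replicates.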

Experiment [2] concerns Cell membrane. The experiment in a line: Disruption of cell membrane potential in Mycobacterium bovis BCG ATCC 35734 at 4 times MIC90 after 3 days by DiOC2 dye-based fluorescence assay. The following applies: Mycobacterium tuberculosis variant bovis BCG. Summed up:
as §1

Experiment [3] relates to Mycobacterium tuberculosis variant bovis BCG. Description: Antimycobacterial activity against Mycobacterium bovis BCG ATCC 35734 after 5 days in presence of 10% FBS by broth dilution method. In kind it is functional. The following applies: ATCC 35734, 120 h.
For experiment [4] the test system is unchanged. The experiment in a line: Antimycobacterial activity against Mycobacterium bovis BCG ATCC 35734 after 5 days by broth dilution method. The experiment is classed as functional. The following applies: ATCC 35734, 120 h.
For experiment [5] the test system is unchanged. The experiment in a line: Bactericidal activity against Mycobacterium bovis BCG ATCC 35734 assessed as 1000 fold reduction in CFU after 5 days. The experiment is classed as functional. Particulars: ATCC 35734, 120 h, read-out: MBC99.9. The essentials: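 BCG ran 5 days at 37°C, 110 rpm; H37Rv ran 7 days at 37°C, 80 rpm. CFU counted on 7H10 agar. MBC99.9 is the 1000-fold CFU reduction versus inoculum at time zero. Average of 2 or more determinations.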

In experiment [6] the test system is Cell membrane. Description: Induction of cell membrane permeabilization in Mycobacterium bovis BCG ATCC 35734 at 4 times MIC90 after 12 hrs by SYTO9/propidium iodide staining-based fluorescence assay. The following applies: Mycobacterium tuberculosis variant bovis BCG. The essentials: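 At each time point cells were washed into 0.9% NaCl at OD600 = 0.5 and stained with SYTO 9 and PI for 15 min at 37°C in the dark. Green (488/530 nm) and red (488/630 nm) fluorescence read. G/R ratio scaled between drug-free (0%) and 5% SDS (100%). Three biological replicates.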

Experiment [7] relates to Mycobacterium tuberculosis variant bovis BCG. The experiment in a line: Bactericidal activity against Mycobacterium bovis BCG ATCC 35734 at 4 times MIC90 measured up to 48 hrs by time kill assay relative to control. In kind it is functional. Summed up: (§2)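 Samples taken at 6, 12, 24 and 48 h, diluted and plated on 7H10 agar for CFU. Three independent biological replicates.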

Experiment [8] shares this test system. Description: Antimycobacterial activity against Mycobacterium bovis BCG ATCC 35734 after 5 days in absence of glycerol by broth dilution method. In kind it is functional. Particulars: ATCC 35734, 120 h.
Experiment [9] has as its system Cell membrane. The experiment in a line: Disruption of cell membrane potential in Mycobacterium bovis BCG ATCC 35734 at 0.08 uM after 20 mins to 5 days by DiOC2 dye-based fluorescence assay. The following applies: Mycobacterium tuberculosis variant bovis BCG. Summed up: as §1
Experiment [10] deals with Mycobacterium tuberculosis variant bovis BCG. Description: Bactericidal activity against Mycobacterium bovis BCG ATCC 35734 at 4 times MIC90 measured at 48 hrs by time kill assay relative to control. In kind it is functional, organism-based. The essentials:
as §2

Experiment [11] has as its system Cell membrane. The experiment in a line: Disruption of cell membrane potential in Mycobacterium bovis BCG ATCC 35734 at 100 uM after 20 mins to 5 days by DiOC2 dye-based fluorescence assay. Particulars: Mycobacterium tuberculosis variant bovis BCG. The essentials:
as §1

For the molecule `CCCCCCCCn1cc(CN2CCCCCC2)c2c(F)cccc21`, the outcome in experiment [1] was inactive. In experiment [2], the outcome was Active.
As to `CCCCCCCCn1cc(CN2CCC3(CC2)OCCCS3)c2ccc(OC)cc21`, the MIC50 in [3] was 0.6 µM; in [4], 0.4 µM (≈ 0.178 µg/mL); in experiment [8], 0.41 µM (≈ 0.182 µg/mL). In addition, in experiment [4], the MIC90 worked out at 0.8 µM (≈ 0.356 µg/mL). For the same molecule, in experiment [5], the MBC is 0.4 to 1.6 µM (≈ 0.178 to 0.711 µg/mL). The result in [6] was Active. Also, the “fold change (FC)” value in experiment [7] is on record as above 100.
Consider `CO[C@H]1/C=C/O[C@@]2(C)Oc3c(C)c(O)c4c(O)c(c(/C=N/N5CCN(C)CC5)c(O)c4c3C2=O)NC(=O)/C(C)=C\C=C\[C@H](C)[C@H](O)[C@@H](C)[C@@H](O)[C@@H](C)[C@H](OC(C)=O)[C@@H]1C`, for which the result in [9] was inactive.
For the molecule `CCCCCCCCn1cc(CN2CCC3(CC2)OCCCO3)c2ccc(OC)cc21`, the figures for the MIC50 in [3], in experiment [4] and in experiment [8] were 0.33 µM, 0.3 µM (≈ 0.129 µg/mL) and 0.35 µM (≈ 0.15 µg/mL), respectively. Moreover, the MIC90 in experiment [4] amounted to 0.8 µM (≈ 0.343 µg/mL). For the same molecule, the MBC in experiment [5] lay in the range of 0.8 to 1.6 µM (≈ 0.343 to 0.686 µg/mL). For the same molecule, in [7], the “fold change (FC)” value is above 100.
`CCCCCCCCn1cc(CN2CCC3(CC2)OCCO3)c2ccc(OC)cc21`: in experiment [10], the result was inactive. Besides, the MIC50 in experiment [3] came out at 1.1 µM; in [4], 2 µM (≈ 0.829 µg/mL); in experiment [8], 1.6 µM (≈ 0.663 µg/mL). The molecule also displayed an MIC90 in experiment [4] of 4 µM (≈ 1.66 µg/mL). Also, the MBC in [5] was in the range of 3 to 6 µM (≈ 1.24 to 2.49 µg/mL).
For the molecule `CCCCCCCCn1cc(CN2CCC3(CC2)SCCS3)c2ccc(OC)cc21`, the MIC50 in [3] turned out to be 0.28 µM; in experiment [4] it was 0.5 µM (≈ 0.223 µg/mL); in experiment [8], 0.27 µM (≈ 0.121 µg/mL). This molecule also yielded an MIC90 in [4] of 0.8 µM (≈ 0.357 µg/mL). In addition, the MBC in [5] was in the range of 0.8 to 1.6 µM (≈ 0.357 to 0.715 µg/mL).
For `COc1ccc2c(CN3CCC4(CC3)OCCCO4)cn(CCCOc3ccc(F)cc3)c2c1`, in experiment [4], the MIC50 was 1.5 µM (≈ 0.703 µg/mL) and the MIC90 was found to be 2.6 µM (≈ 1.22 µg/mL).
On the same counts, the results for `CCCCCCCCn1cc(CN2CC3COCC(C2)O3)c2ccc(OC)cc21` are 17 µM (≈ 6.81 µg/mL) and 30 µM (≈ 12 µg/mL).
On the same counts, the results for `COc1ccc2c(CN3CCC4(CC3)OCCCO4)cn(CCCOc3ccccc3)c2c1` are 1.3 µM (≈ 0.586 µg/mL) and 3.1 µM (≈ 1.4 µg/mL).
On the same counts, the results for `COc1ccc2c(CN3CCC4(CC3)OCCO4)cn(CCCOc3ccc(C)cc3)c2c1` are 4.8 µM (≈ 2.16 µg/mL) and 11 µM (≈ 4.96 µg/mL).
As to `CCCCCCCCn1ccc2cc(OCCCN3CCCCCC3)ccc21`, in experiment [4], the MIC50 is 1.9 µM (≈ 0.731 µg/mL) and the MIC90 stood at 8 µM (≈ 3.08 µg/mL).
As for `NNC(=O)c1ccncc1` [ISONIAZID], the “fold change (FC)” value in experiment [7] is reported as above 100.
In experiment [4], `CCCCCCCCn1cc(CN2CCC3(CC2)OCCO3)c2ccc(OCc3ccccc3)cc21` had an MIC50 of 4 µM (≈ 1.96 µg/mL) and an MIC90 of 5.5 µM (≈ 2.7 µg/mL).
On the same counts, the results for `COc1ccc(CCCn2cc(CN3CCC4(CC3)OCCO4)c3ccc(OC)cc32)cc1` are 7.4 µM (≈ 3.33 µg/mL) and 17 µM (≈ 7.66 µg/mL).
On the same counts, the results for `CCCCCCCCn1cc(CN2CCC(=O)CC2)c2ccc(OC)cc21` are 17 µM (≈ 6.3 µg/mL) and 24 µM (≈ 8.89 µg/mL).
On the same counts, the results for `CCCCCCCCn1cc(CN2CCC3(CC2)OCCO3)c2ccc(OCCC)cc21` are 3 µM (≈ 1.33 µg/mL) and 5 µM (≈ 2.21 µg/mL).
In [4], `CCCCCCCCn1cc(CN2CCC3(CC2)OCCCO3)c2cc([N+](=O)[O-])ccc21` registered an MIC50 of 7 µM (≈ 3.11 µg/mL) and an MIC90 of 18 µM (≈ 7.98 µg/mL).
On the same counts, the results for `COc1ccc2c(CN3CCC4(CC3)OCCCO4)cn(CCCOc3ccc(C)cc3)c2c1` are 1.3 µM (≈ 0.604 µg/mL) and 2.6 µM (≈ 1.21 µg/mL).
On the same counts, the results for `CCCCCCCCn1cc(CNCC2CCC3(CCCC3)O2)c2ccc(OC)cc21` (centres undefined) are 1.8 µM (≈ 0.768 µg/mL) and 4.6 µM (≈ 1.96 µg/mL).
In the case of `CCCCCCCCn1ccc2c(OCCCN3CCCC3)cccc21`, in experiment [4], the MIC50 stood at 18 µM (≈ 6.42 µg/mL) and the MIC90 was determined as 36 µM (≈ 12.8 µg/mL).
In experiment [4], `CCCCCCCCn1cc(CN2CCCCC2)c2ccc(OC)cc21` gave an MIC50 of 7 µM (≈ 2.5 µg/mL) and an MIC90 of 13 µM (≈ 4.64 µg/mL).
`CCCCCCCCn1cc(CNC2Cc3ccccc3C2)c2ccc(OC)cc21` registered an MIC50 in [4] of 4 µM (≈ 1.62 µg/mL).
Consider `CCCCCCCCn1cc(CN2CCCC3(CC2)OCCS3)c2ccc(OC)cc21` (centres undefined), for which, in experiment [4], the MIC50 turned out to be 0.7 µM (≈ 0.311 µg/mL) and the MIC90 was 1.2 µM (≈ 0.534 µg/mL).
On the same counts, the results for `CCCCCCCCn1cc(CN2CCC3(CC2)OCCCO3)c2ccc(OC(C)C)cc21` are 0.6 µM (≈ 0.274 µg/mL) and 1.6 µM (≈ 0.731 µg/mL).
For `CCCCCCCCn1cc(CN2CCC3(CC2)SCCCS3)c2ccc(OC)cc21`, the MIC50 is 0.48 µM in experiment [3], 0.4 µM (≈ 0.184 µg/mL) in experiment [4] and 0.43 µM (≈ 0.198 µg/mL) in experiment [8]. In [4], this molecule registered an MIC90 of 0.8 µM (≈ 0.369 µg/mL). Moreover, the MBC in experiment [5] fell in the range of 0.8 to 1.6 µM (≈ 0.369 to 0.737 µg/mL).
For `CCCCCCCCn1cc(CNC2CCC(=O)CC2)c2ccc(OC)cc21`, in experiment [4], the MIC50 is 15 µM (≈ 5.77 µg/mL) and the MIC90 came to 24 µM (≈ 9.23 µg/mL).
On the same counts, the results for `CCCCCCCCn1cc(CN2CCC3(C=Cc4ccccc43)CC2)c2ccc(OC)cc21` are 1 µM (≈ 0.457 µg/mL) and 2 µM (≈ 0.913 µg/mL).
On the same counts, the results for `COc1ccc2c(CN3CCC4(CC3)OCCCO4)cn(CCCCOc3ccccc3)c2c1` are 11 µM (≈ 5.11 µg/mL) and 25 µM (≈ 11.6 µg/mL).
As to `CCCCCCCCn1cc(CN2CCC3(CC2)OCCS3)c2ccc(OC)cc21`, the MIC50 in [3] was determined as 0.32 µM; in [4] it was 0.6 µM (≈ 0.258 µg/mL); in experiment [8] it was 0.37 µM (≈ 0.159 µg/mL). In addition, in [4], the MIC90 stood at 0.8 µM (≈ 0.345 µg/mL). Besides, in [5], the MBC lay within 0.8 to 1.6 µM (≈ 0.345 to 0.689 µg/mL).
`CCCCCCCCn1cc(CN2CCC3(CCc4ccccc43)CC2)c2ccc(OC)cc21`: in experiment [4], the MIC50 amounted to 1 µM (≈ 0.459 µg/mL) and the MIC90 is 2 µM (≈ 0.917 µg/mL).
On the same counts, the results for `CCCCCCCCn1ccc2cc(OCCN3CCCCCC3)ccc21` are 2 µM (≈ 0.741 µg/mL) and 6 µM (≈ 2.22 µg/mL).
On the same counts, the results for `CCCCCCCCn1cc(CN2CCCC3(C2)CC3(F)F)c2ccc(OC)cc21` (centres undefined) are 13 µM (≈ 5.44 µg/mL) and 25 µM (≈ 10.5 µg/mL).
As to `N#CC(C#N)=NNc1cccc(Cl)c1`, the outcome in experiment [11] was Active.
